H9c2 TAG inh = triacylglycerol accumulation inhibition; H9c2 cells, Nile Red lipid (TAG) fluorescence; cells loaded with 200 µM oleic acid; inhibition, % at 12.5 µM; 230,000 tested, 0.66% active; AID 651582;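 active means pattern-corrected inhibition of lipid staining of at least 50% with the nuclear-stain viability signal not falling by more than 50%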;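 further: 0% = DMSO wells and 100% = triacsin C control wells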
NTR1 agonist = NTR1 (human) agonism; 330,000 tested, 0.17% active; activation, % at 20 µM; AID 493036; NTR1-U2OS beta-arrestin-GFP spot imaging, agonist mode; P30989;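 active means activation at or above 40% of the spot to cytoplasm intensity ratio, with at least 20 cells analyzed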;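 further: 0% = DMSO without peptide and 100% = 100 nM NTR1 peptide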
Arr AP2 block = inhibitors of human beta-arrestin and AP2 interaction; FITC-arrestin peptide / GST-AP2 beads, flow cytometry; AP2 beta2 appendage carries R879A mutation; inhibition, % at 10 µM; 340,000 tested, 0.31% active; AID 504490;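 active means inhibition above a set limit, near 3 SD of compounds lacking own fluorescence, cut at about 54% in these data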;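 further: plate controls were DMSO wells for no effect and 5 µM unlabelled arrestin peptide for full effect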
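Test system: GST-tagged AP2 beta2-adaptin appendage (R879A) on 4 µm glutathione beads; also added: fluorescein-tagged arrestin peptide at 50 nM final; timing: 12 min plus 1 h, RT; signal: flow cytometry, FL1 (488/535 nm); read-out: percent drop in bead-associated FITC signal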
Lipid droplet = hepatic lipid droplet formation modulation. AML12 mouse hepatocytes, oleate lipid droplets, BODIPY imaging. 240,000 tested, 0.4% active. inhibition, % at 6.5 µM. AID 1656;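 active means lipid droplet intensity inhibited by at least 50%, with more than 500 cells counted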
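Material – AML12 mouse liver cells · Also added – oleate loading, 100 µM · Compound dosing – 6.5 µM single-point dosing · Times – overnight treatment with compound plus oleate · Measured by – fluorescence imaging, 20x objective, two fields per well · Read-out – percent inhibition of filter-corrected integrated lipid droplet intensity per well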
GRK2 inh = blocks RNA aptamer binding to human GRK2; bead flow cytometry, FAM-aptamer displacement from GRK2; inhibition of aptamer binding, % at 10 µM; 330,000 tested, 0.59% active;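 active means inhibition of aptamer binding above 40%, roughly 3 SD of noise, on plates passing a quality check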;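 further: median bead fluorescence of bound FAM aptamer so fluorescent compounds give negative values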
Target sequence (P25098 whole entry, looked up): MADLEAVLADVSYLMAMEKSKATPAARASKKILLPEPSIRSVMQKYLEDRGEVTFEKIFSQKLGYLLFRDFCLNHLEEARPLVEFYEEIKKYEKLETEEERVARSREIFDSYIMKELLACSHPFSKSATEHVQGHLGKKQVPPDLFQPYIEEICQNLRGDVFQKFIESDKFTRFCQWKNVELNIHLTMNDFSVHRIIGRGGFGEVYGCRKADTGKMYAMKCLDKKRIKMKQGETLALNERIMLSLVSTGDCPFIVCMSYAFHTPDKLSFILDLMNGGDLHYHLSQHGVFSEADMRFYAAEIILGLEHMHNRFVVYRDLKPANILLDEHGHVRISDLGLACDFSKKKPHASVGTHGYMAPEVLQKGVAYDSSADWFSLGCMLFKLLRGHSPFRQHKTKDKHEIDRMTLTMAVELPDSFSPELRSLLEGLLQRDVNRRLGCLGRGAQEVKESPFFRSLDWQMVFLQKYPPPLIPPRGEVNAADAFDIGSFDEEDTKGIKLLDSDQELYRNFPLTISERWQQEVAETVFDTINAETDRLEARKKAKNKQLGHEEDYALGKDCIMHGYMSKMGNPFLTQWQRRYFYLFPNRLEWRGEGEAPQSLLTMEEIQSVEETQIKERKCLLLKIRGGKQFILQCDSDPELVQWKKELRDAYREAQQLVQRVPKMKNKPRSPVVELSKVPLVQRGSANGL
Beta2AR agonist = agonists of human beta-2 adrenergic receptor inducing internalization. Am2.2-beta2AR cells, FAP receptor internalization, flow cytometry. 340,000 tested, 0.43% active. AID 504454. response, % (concentration not given with the values);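 active means response above a set limit, near 3 SD of response in nonfluorescent compounds, cut at about 42% in these data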
Starred values were filed as active, the others as inactive; u = inconclusive; x = no result given. Sampled rows, rich in hits. Any-hit rate of the full collection: about 2%.

SMILES	H9c2 TAG inh	NTR1 agonist	Arr AP2 block	Lipid droplet	GRK2 inh	Beta2AR agonist
COc1ccccc1NC(=O)OC(C)c1ccc(Cl)cc1 (configuration not stated)	x	-0.2	26.4	-16.9	0.0	10.6
CCOC(=O)c1csc(N/N=C2\CCCc3ccccc32)n1	x	42.4*	-5.0	x	0.0	2.2
FC(F)(F)c1cc(-c2ccccc2)nc(-n2cc(Cl)cn2)n1	-11.1	6.0	-6.0	0.7	3.0	-14.6
COc1cc2ccccc2cc1C(=O)Nc1sc2c(c1C(N)=O)CCN(C(C)C)C2	54.2*	10.4	31.1	-20.5	0.0	10.3
O=C(Nc1nc(-c2ccc(Cl)cc2)cs1)C1CCCO1 (configuration not stated)	19.1	3.6	-0.6	-11.6	1.0	-4.4
CCOc1cc(C(=O)OC(C)C(=O)Nc2ccc(NC(C)=O)cc2)ccc1OCC(=O)N1CCCCC1 (configuration not stated)	12.7	-1.3	1.6	8.8	3.0	-4.0
COC(=O)[C@]1(CC(C)C)N[C@H](c2ccc(-c3ccccc3)cc2)[C@@H]2C(=O)N(C)C(=O)[C@@H]21	44.7	0.2	-10.2	x	0.0	-0.3
Cc1ccccc1Oc1nc(-c2ccccn2)nc2ccccc12	57.2*	5.1	-20.4	3.8	2.0	-16.6
CCCC(=O)NC(=S)Nc1ccccc1N1CCOCC1	x	0.5	-3.4	3.4	0.0	4.0
CSc1ccccc1NC(=O)C(C)N(C)CC(=O)N1CCN(Cc2ccccc2)CC1 (configuration not stated)	6.2	x	1.1	x	x	1.7
CCOc1cccc2sc(N(CCCN(C)C)C(=O)c3ccc(S(=O)(=O)N(CC)Cc4ccccc4)cc3)nc12	8.1	52.2*	15.6	1.8	0.0	24.7
Oc1c(C(c2ccccn2)N2CCCCC2)cc(Cl)c2cccnc12 (configuration not stated)	86.7*	7.0	9.8	-1.0	2.0	26.0
CC(OC(=O)c1ccc2ncsc2c1)C(=O)NC1CCCCC1C (configuration not stated)	7.4	0.2	-0.4	x	0.0	-4.9
COc1ccccc1Oc1coc2c(CN(C)C)c(O)ccc2c1=O	-0.2	0.0	1.9	x	1.0	11.2
CC1OC(CC(=O)O)CC2=C1C(=O)c1c(O)cccc1C2=O (configuration not stated)	127.8	x	23.8	x	x	75.2*
N#C/C(C(=O)N1CCCCC1)=C1/N=C(N)c2ccccc21	x	1.7	-0.2	10.9	100.0*	28.0
Cc1cccc(OCC(=O)NCC(=O)N/N=C/c2cc(Br)cc(Br)c2O)c1	x	52.3*	-23.8	-42.1	2.0	9.2
C#CCOCCOCCOCCNc1nc(N2CCN(C(=O)CCCCCCCCCCNC(=O)[C@H]([C@@H](C)CC)n3cc(CCCCN=C(N)N)nn3)CC2)nc(N2CCN(C(=O)CCCCCCCCCCNC(=O)[C@@H]([C@H](C)O)n3cc(C)nn3)CC2)n1	-7.5	8.8	3.8	x	0.0	104.2*
O=C(COC(=O)CNS(=O)(=O)c1ccccc1)Nc1ncc(Cl)cc1Cl	6.4	2.3	35.3	x	5.0	2.0
Cc1nc2ccc(CN(C)c3ccc(C(=O)N[C@@H](CCC(=O)O)C(=O)O)s3)cc2c(=O)[nH]1	x	x	x	x	53.0*	x
Cc1ccc(NC2=C/C(=N\S(=O)(=O)c3cccs3)c3ccccc3C2=O)c(C)c1	154.5	0.5	-0.7	u	0.0	63.7*
CCCC(=O)Nc1c(-c2ccccc2Cl)c(=O)c2ccccc2n1C	x	2.6	-7.6	3.3	0.0	-2.3
COc1ccc(C(C[N+](=O)[O-])C2(c3ccc(OC)c(OC)c3)C(=O)c3ccccc3C2=O)cc1 (configuration not stated)	x	x	5.0	2.3	8.0	50.6*
Cc1cccn2c(=O)nc(SCC(=O)NCc3ccccc3)nc12	18.0	1.5	-0.4	x	0.0	-7.0
N#Cc1ccc(S(=O)(=O)N2CCN(Cc3cccs3)CC2)cc1	-2.9	2.7	-6.5	x	1.0	2.7
Cc1c(NC(=O)Nc2ccc([N+](=O)[O-])cc2)c(=O)n(-c2ccccc2)n1C	x	-1.4	-2.9	x	0.0	1.9
CC12CNCC(C)(CN(C(c3ccccc3)c3ccccc3)C1)C2	13.9	15.5	12.1	-1.5	0.0	89.7*
O=C(Nc1ccc(N2CCCC2)cc1)c1cccc(-c2cc3ccccc3oc2=O)c1	x	2.8	-8.8	0.5	0.0	57.3*
COc1ccccc1NC(=O)c1cc2c(CO)cnc(C)c2oc1=Nc1cccc(C(N)=O)c1	x	0.6	18.6	7.5	1.0	57.9*
CCc1nn2c(=O)cc(CSCC(=O)Nc3ccccc3Cl)nc2s1	x	0.3	-7.8	1.2	4.0	-3.7
